# Shown is part of a subset that was picked to be rich in hits.
# RORa inhibitor – inhibitors of human nuclear receptor RORA. P35398. CHO-K1 Gal4-RORA LBD luciferase reporter, luminescence. inhibition, % at 10 µM. 65,000 compounds, 0.43% hits;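 active = inhibition above the mean of all tested compounds plus 3 SD, cut at about 52% in these data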;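 note: 0% = RORA-transfected cells with DMSO and 100% = mock-transfected cells lacking RORA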
# Target sequence (P35398 whole entry, looked up, the tested form may be a part): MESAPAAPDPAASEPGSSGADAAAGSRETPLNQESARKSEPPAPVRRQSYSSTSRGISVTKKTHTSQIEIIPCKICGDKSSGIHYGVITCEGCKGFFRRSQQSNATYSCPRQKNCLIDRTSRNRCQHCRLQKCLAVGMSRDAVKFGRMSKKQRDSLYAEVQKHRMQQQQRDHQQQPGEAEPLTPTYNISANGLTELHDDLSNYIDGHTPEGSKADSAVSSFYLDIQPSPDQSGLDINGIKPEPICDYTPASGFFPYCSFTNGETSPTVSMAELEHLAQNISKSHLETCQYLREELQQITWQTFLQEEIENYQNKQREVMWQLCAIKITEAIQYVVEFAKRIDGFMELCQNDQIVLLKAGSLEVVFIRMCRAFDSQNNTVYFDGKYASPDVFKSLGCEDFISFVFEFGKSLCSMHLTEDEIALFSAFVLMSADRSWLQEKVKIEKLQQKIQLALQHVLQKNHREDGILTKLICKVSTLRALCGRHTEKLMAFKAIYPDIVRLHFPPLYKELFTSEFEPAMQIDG
#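 Test system: CHO-K1 cells with Gal4-hRORA LBD fusion and pG5-luc reporter | Timing: 20 h compound treatment, 37 °C | Detection: Luminescence from basal luciferase reporter expression | Read-out basis: % inhibition of basal luciferase versus +RORA/-RORA DMSO controls | Repeats: One measurement per compound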
# Active calls of the source: *.
SMILES,RORa inhibitor
CC1(C)CC(=O)C=C(Nc2ccc(S(N)(=O)=O)cc2)C1,8
CCOC(=O)C1=C(C)N(c2ccccc2)C(=O)C1CC(=O)O (stereo not drawn),16
CCOC(=O)N1CCN(C2=NC3(CCCCC3)C(C#N)C(=O)N2)CC1 (stereo not drawn),-8
O=C(c1ccc(Cn2c(=O)[nH]c3ccccc3c2=O)cc1)N1CCN(c2ccccc2)CC1,-10
CC1CN(c2ncnc3c2cnn3-c2ccc(Cl)cc2)CC(C)O1 (stereo not drawn),-67
O=C(O)c1cccc(S(=O)(=O)N2CCSCC2)c1,3
O=S(=O)(c1ccc(S(=O)(=O)N2CCCC2)cc1)N1CCCCCC1,-10
CCCCOc1ccc(S(=O)(=O)N2CCCCCC2)cc1,-12
CCOC(=O)c1[nH]c(C)c(C(=O)Nc2ccccc2F)c1C,-110
COc1ccc2nc(NCc3ccccc3)[nH]c2c1,-52
O=C(Nc1nc(-c2ccccn2)cs1)c1ccc(Cl)s1,65*
COc1ccc(Nc2nc(C)cc(C)c2C#N)cc1,-4
O=C(Nc1ccc2c(c1)OCO2)c1cccc(F)c1,-52
Cc1cc(C(=O)Nc2cccc(C(=O)O)c2)oc1C,74*
NC(=O)CSc1nnc(Cc2ccc3c(c2)OCO3)n1C1CCCCC1,-7
COc1ccc(NC(=O)Nc2cccc(OC)c2)cc1,-68
Cc1ccc(Nc2cc(C)nn2-c2nc(C)cc(=O)[nH]2)cc1,88*
NC(=O)CS(=O)(=O)c1nc2ccccc2n1Cc1ccccc1F,22
COc1ccc(-c2nnc(SCc3nnc(-c4ccccc4)o3)n2C)cc1OC,-53
O=C1CCCN1CN(C(=O)c1ccc2c(c1)OCO2)c1ccc(F)cc1,-20
CC12CN3CC(C)(CN(C1)C3c1ccc(Br)cc1)C2 (stereo not drawn),29
COCCn1nnnc1C(c1ccc(C)cc1)N1CCN(Cc2ccc3c(c2)OCO3)CC1 (stereo not drawn),9
Cn1nnc(NC(=O)CSc2nnnn2-c2ccc(F)cc2)n1,17
Cc1cc(C)cc(Nc2ccc(C(=O)O)cc2N)c1,71*
COc1ccc2c(c1OC)C(=O)N1C2SC[C@H]1C(=O)NC1CC(C)(C)NC(C)(C)C1 (stereo partly drawn),8
SMILES,RORa inhibitor
COCCOC(=O)c1[nH]c2c(c1C)C(=O)C(C(=O)OC)C(C)C2 (stereo not drawn),-56
COCCNS(=O)(=O)c1cccc2cccnc12,-8
CN1CCN(S(=O)(=O)c2ccc(Br)s2)CC1,-63
Cc1ccc(-n2ncc3c(N4CCC(C(N)=O)CC4)ncnc32)c(C)c1,15
CC(C)C(=O)N1CCN(C2=NS(=O)(=O)c3ccccc32)CC1,16
O=C(Nc1ccc(Cl)cn1)c1cccc(F)c1,-105
CC(NC(=O)COc1cc(=O)n(C)c2ccccc12)c1ccc2c(c1)OCCO2 (stereo not drawn),-24
CC(=O)c1c(C)[nH]c(C(=O)OCCCCN2C(=O)c3ccccc3C2=O)c1C,78*
CCCCNc1cc(=O)n(C)c(=O)[nH]1,4
CCOc1ccc(-n2nnc3c(=O)n(CC(=O)c4ccccc4)cnc32)cc1,12
Cc1cccc(-n2ncc3c(N4CCOCC4)ncnc32)c1,67*
O=C(c1cc(-c2cccs2)on1)N1CCCc2ccccc21,-6
O=C(OCC(=O)N1CCN(c2ccccc2)CC1)c1ccc2ncsc2c1,4
COc1ccc(CNC(=O)CCCCCn2c(SCC#N)nc3cc4c(cc3c2=O)OCO4)cc1,-16
O=C(NCC12CC3CC(CC(C3)C1)C2)c1cc2n(n1)C(C(F)(F)F)CC(c1ccco1)N2 (stereo not drawn),-5
CCC1SC2=NC(C)=C(C(=O)OC)C(c3cccs3)N2C1=O (stereo not drawn),-7
COc1ccccc1-c1cc(C(F)(F)F)nc(S(=O)(=O)CCCC(=O)Nc2cc(C)on2)n1,70*
O=C1/C(=C/Nc2ccc3c(c2)OCO3)CCc2ccccc21,72*
CCN(CC)c1ccc(-c2nc3cnccc3n2C)cc1,-67
CCOC(=O)c1c(C)[nH]c(C(=O)COC(=O)CNC(=O)C2CCCCC2)c1C,23
CC(=O)Nc1ccc(-n2c(C)nc(=O)c(-c3ccccc3)c2C)cc1,10
Cc1ccc(-c2csc(NC(=O)c3ccno3)n2)cc1,-60
Cc1ccc(-c2cc3nc(C)cc(NCc4ccco4)n3n2)cc1,-59
O=c1[nH]c(CN2CCN(Cc3ccc4c(c3)OCO4)CC2)nc2sc3c(c12)CCC3,9
CC(=O)OCCN(CCOC(C)=O)c1c(C)[nH]c(=O)[nH]c1=O,3
SMILES,RORa inhibitor
CCOC(=O)CS(=O)(=O)c1nc(-c2ccc(F)cc2)cc(C(F)(F)F)n1,61*
OCCNc1nc(OCC(F)(F)F)nc(N2CCN(C34CC5CC(CC(C5)C3)C4)CC2)n1,21
CC1=C(C(N)=O)C(c2ccccc2)n2nc(-c3cccc(C)c3)nc2N1 (stereo not drawn),-2
O=C(/C=C\Nc1ccccn1)c1ccc(Cl)cc1,64*
COc1ccc(C(=O)c2ccccc2)c(O)c1,-10
CCCCC(=O)Nc1ccc(NC(=O)c2cccnc2)cn1,-6
CCCn1c(N)c(Sc2ccc(Cl)cc2)c(=O)n(CCC)c1=O,-6
COC(=O)c1ccc(NC(=O)C2CCCN(S(=O)(=O)c3cnc[nH]3)C2)cc1 (stereo not drawn),6
CCOC(=O)N1CCN(C(=O)c2cc(-c3ccc(OCC)cc3)nc3ccccc23)CC1,-136
CC#CCCCC(=O)Nc1cccc(C(=O)O)c1,-56
CCCCC(=O)Nc1ccc(C(=O)N2CCCC(C(=O)OCC)C2)cc1 (stereo not drawn),-3
O=C(Nc1nnc(C23CC4CC(CC(C4)C2)C3)s1)c1ccco1,-91
O=C(NCCCn1ccnc1)c1csc2ccccc12,4
COc1ccc2c(c1)[nH]c1c(N3CCN(Cc4ccc5c(c4)OCO5)CC3)ncnc12,72*
Cc1cccc(-n2ncc3c(N(CCO)CCO)ncnc32)c1,-68
CCOc1ccc(-c2cc(CCCC(=O)NCc3ccco3)no2)cc1,58*

# Assay outcomes: PubChem BioAssay, The Scripps Research Institute Molecular Screening Center
